Source: PubChem
MT stabilize HCS = microtubule stabilizers in HeLa cells; HeLa tubulin immunostaining HCS, 24 h; share of cells brighter than vehicle mean+2SD; % tubulin-high responders, % at 10 µM; 200,000 tested, 0.83% active;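 active = plate Z-score above 3 for both tubulin-high and condensed-nucleus cell shares, with cell loss under 80%, at 10 µM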;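 also: anti alpha tubulin signal scored within the nucleus-defined area of each cell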
Dynein cargo inh = blocks dynein driven cargo transport along microtubules. z-score, hits read low. 3617.4 mouse cells, GR-EGFP nuclear translocation imaging; test concentration mostly 20 µM; stimulated with dexamethasone, 1 µM; hits give low values. 220,000 tested, 0.47% active;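 active = plate z-score of nuclear minus cytoplasmic receptor signal below a set negative limit, without overly bright fluorescence or cell loss, cut at about -3.5 in these data, passing the limit was not always enough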;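 also: z-score of nuclear minus cytoplasmic ring GR-EGFP intensity difference per well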
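Buffer or medium: tet-free, stripped-serum medium; reagent: dexamethasone at 1.0 µM final, 30 min; incubation: 48 h induction, 1 h compound, 30 min dex at 37 °C; measured by: formaldehyde fixation, Hoechst nuclear stain, 10x automated fluorescence imaging; read-out: nuclear-to-cytoplasmic GR-EGFP distribution per well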
Autophagy HCS = alters autophagy in cells | MEF GFP-LC3 puncta imaging; test concentration mostly 10 µM | calls only at 10 µM (by protocol) | 190,000 tested, 0.98% active | AID 463193;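 active = percentage of spot-positive cells more than 3 SD above its plate mean, without a fluorescence outlier flag or 80% toxicity; inconclusive = no clear call, values can overlap the other calls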
b-catenin transl = modulators of beta-catenin nuclear translocation; HeLa beta-catenin nuclear translocation, immunofluorescence imaging; nuclear translocation activity, % at 5 µM; 190,000 tested, 0.3% active; AID 1665;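 active = nuclear translocation activity above 50% at 5 µM, with a well cell count of 50 or more; inconclusive = wells under 50 cells across six images, flagged as toxic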;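 also: per-cell ratio of nuclear to cytoplasmic median beta-catenin stain intensity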
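Test system: HeLa cells, endogenous beta-catenin; Compound: single 5 µM dose plus 0.02–20 µM confirmation series; Times: compound exposure 24 h at 37°C; Signal: fluorescence imaging of beta-catenin antibody stain plus DAPI; Read-out: % activation, nuclear-to-cytoplasmic median beta-catenin signal ratio per cell.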
Insulin prom up = MIN6 insulin promoter up-regulation | MIN6 insulin promoter-GFP reporter, high-content imaging; hits give high values | AID 1625 | 190,000 tested, 0.3% active | z-score at 5 µM;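 active = z-score above 3 at 5 µM with at least 500 cells counted in the well; inconclusive = wells under 500 cells, flagged as cytotoxic or low count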
Dynein confirm = dynein cargo transport inhibition, confirmation | shares compounds with Dynein cargo inh | 1,000 tested, 69% active | calls only at 20 µM | AID 463116 | 3617.4 GR-EGFP nuclear translocation imaging, dexamethasone-induced;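 active = inhibition of receptor movement into the nucleus at or above a set limit in both runs, with normal cell brightness and cell count; inconclusive = limit reached in only one run, brightness and count normal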;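 also: dexamethasone at 1 µM final in well for 30 min; nuclear minus cytoplasmic GR-EGFP mean intensity difference in channel 2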
Of the large screens only hits and unclear results are named; the others gave an inactive call (follow-up assays come after a bar, where shown). A selection: hits, their analogues and other compounds. The true share with any hit is near 2.3%.

COc1cccc(C2=NOC(C(=O)NCc3ccc(F)cc3)C2)c1 (centres undefined)	none
COc1ccc([N+](=O)[O-])cc1NC(=O)COC(=O)c1ccccn1	none
CS(=O)c1nc(-c2ccc(Br)cc2)cc(-c2ccccc2)c1C#N (centres undefined)	Dynein cargo inh -4.14 | Dynein confirm active
CCCN1C(=O)/C(=C/c2c(NCCCOC(C)C)nc3c(C)cccn3c2=O)SC1=S	Autophagy HCS active (no result: Insulin prom up) | Dynein confirm inconclusive
COc1ccccc1NC(=O)Cn1nnc(-c2ccccc2NC(=O)c2cnccn2)n1	none
COc1ccc(C(=O)CC(Nc2ccc([N+](=O)[O-])cc2)c2ccc(OC)cc2)cc1 (centres undefined)	none
COC(=O)C(=C/C(C)=C/c1cccnc1)C(=O)OC	Dynein cargo inh -5.9 | Dynein confirm active
O=C(CSc1cccc[n+]1[O-])C12CC3CC(CC(C3)C1)C2	none
CC1=C(CC(=O)O)c2cc(F)ccc2/C1=C\c1ccc(S(C)=O)cc1 (centres undefined)	none (no result: MT stabilize HCS, Autophagy HCS)
Cc1ccc(NC(=O)CSc2nc3ccccc3c(=O)n2CCCN2CCCCC2)cc1Cl	none (no result: b-catenin transl)
CC(C)c1ccc(CN2CCN(C(=O)CCl)CC2)cc1	Dynein cargo inh -5.92 | Dynein confirm active
Cc1ccc(CN=C2NC(=O)C(CC(=O)NCCc3ccccc3)S2)cc1 (centres undefined)	none
O=C(CCl)Nc1ccc(N2CCCCCC2)cc1	Dynein cargo inh -6 | Dynein confirm active
COC(=O)c1nnn(-c2nonc2N)c1COc1ccc(C=O)cc1OC	none
CS(=O)(=O)c1nc(-c2ccc(Br)cc2)cc(-c2ccccc2)c1C#N	Dynein cargo inh -5.98, Autophagy HCS active (no result: b-catenin transl, Insulin prom up) | Dynein confirm active
COc1ccccc1N/C=C/C(=C(C#N)C#N)N(C)C	none
Cc1ccc(Sc2ccc(NC(=O)CCl)cc2)cc1C	Dynein cargo inh -4.5 | Dynein confirm active
CCOc1ccccc1C1C2=C(COC2=O)Nc2cc3c(cc21)OCO3 (centres undefined)	none
CN(C)c1nc(N)c2ncc(=S)[nH]c2n1	none
O=C(CCl)Nc1ccc(-c2ccccc2)cc1	Dynein cargo inh -5.4 | Dynein confirm active
O=c1c2ccccc2nc(/C=C/c2ccc([N+](=O)[O-])o2)n1CCCO	Dynein cargo inh -5.62, Insulin prom up inconclusive | Dynein confirm active
CCOC(=O)/C(=C\c1cccnc1)C(=O)c1cc(C(C)=O)c(Nc2ccccc2)s1	Dynein cargo inh -5.68, Autophagy HCS active | Dynein confirm active
Cc1cc(C)nc(Sc2ncnc(N)c2[N+](=O)[O-])n1	Dynein cargo inh -5.38 | Dynein confirm inconclusive
Cn1c(=O)c(NCCc2ccccc2)c2c3c(cccc31)C(=O)c1ccccc1-2	Dynein cargo inh -5.1, Autophagy HCS inconclusive (no result: Insulin prom up) | Dynein confirm active
O=C1c2ccccc2-c2onc3ccc(NCc4ccco4)c1c23	none | Dynein confirm inactive
CCOc1ccccc1CNCCN1CCOCC1	none (no result: b-catenin transl, Insulin prom up)
Cc1ccccc1CSc1nnc([C@@H]2CCCN2)o1	none (no result: MT stabilize HCS, Autophagy HCS)
